Compound activity: PubChem BioAssay, The Scripps Research Institute Molecular Screening Center
SIAE primary: human SIAE inhibition, primary screen. Q9HAT2. SIAE FP-Rh probe binding, fluorescence polarization. inhibition, % at 9.66 µM. 370,000 compounds, 0.69% hits. AID 1053197;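 active means inhibition above a cutoff: mean of compounds within the control limits plus 3 SD of those, cut at about 17% in these data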;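 further: 0% = plate median of compound wells and 100% = probe without SIAE protein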
rCAG RNA binder: binds r(CAG) RNA repeats; 370,000 compounds, 1.3% hits; inhibition, % at 3 µM; r(CAG) RNA repeat, TO-PRO-1 dye displacement fluorescence;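 active means inhibition above the plate cutoff, the mean of all test compounds on that plate plus 3 SD, cut at about 35% in these data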;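 further: 0% = DMSO alone and 100% = 100 µM mitoxantrone as full dye displacement; higher means more dye released from RNA so lower well fluorescence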
ABHD4 inh: inhibits mouse alpha/beta hydrolase domain 4 | Q8VD66 | inhibition, % at 8.92 µM | purified mABHD4, FP-Rh probe fluorescence polarization | 370,000 compounds, 0.54% hits;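 active means inhibition exceeding the mean over every tested compound plus 3 SD, cut at about 30% in these data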;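 further: 0% = plate median of compound wells and 100% = S159A mutant with DMSO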
Target sequence (Q8VD66 whole entry, looked up, the tested form may be a part): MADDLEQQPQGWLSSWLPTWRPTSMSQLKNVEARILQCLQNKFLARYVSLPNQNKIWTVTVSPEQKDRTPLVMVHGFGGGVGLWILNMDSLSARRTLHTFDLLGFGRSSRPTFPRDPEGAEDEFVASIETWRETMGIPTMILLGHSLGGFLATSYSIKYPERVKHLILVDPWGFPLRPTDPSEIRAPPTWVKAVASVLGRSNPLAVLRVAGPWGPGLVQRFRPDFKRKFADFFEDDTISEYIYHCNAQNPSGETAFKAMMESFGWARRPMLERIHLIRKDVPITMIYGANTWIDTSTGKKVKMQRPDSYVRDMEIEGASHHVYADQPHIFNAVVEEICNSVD
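Test system: mABHD4 protein | Buffer or medium: HEPES pH 7.0 buffer, 150 mM NaCl, 0.01% Pluronic F-127 | Probe or stimulus: FP-Rh fluorescent activity-based probe, added after compound pre-incubation | Timing: Pre-incubation 45 min, probe exposure 60 min, at 25 °C | Technique: Fluorescence polarization, excitation 525 nm, emission 598 nm, BODIPY TMR filters | Repeats: Single well per compound (singlicate)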
HTRA1 inh: inhibitors of human serine peptidase HTRA1. inhibition, % at 5.96 µM. 340,000 compounds, 0.5% hits. AID 504803. recombinant HTRA1, FP-rhodamine activity-based probe, fluorescence polarization. Q92743; in the data active means inhibition above about 36%;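 further: 0% = enzyme with DMSO and 100% = wells lacking enzyme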
TCR CD3 inh: blocks the human TCR-CD3 interaction | TAMRA-labeled TCR probe fluorescence, biochemical | 360,000 compounds, 0.37% hits | inhibition, % at 9.4 µM;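 further: recombinant mutant TCR 2C K166C tagged with TAMRA read by polarization; 0% = receptor in buffer alone and 100% = receptor with positive control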
BSA TAMRA ctr: counter-screen for TCR-CD3 interaction inhibitors: BSA probe; 1,200 compounds, 10% hits; TAMRA-labeled BSA probe fluorescence counterscreen; inhibition, % at 9.4 µM; shares compounds with TCR CD3 inh; in the data active means inhibition above about 23%;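 further: 0% = buffer low control and 100% = reference high control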
TCR-CD3 conf: confirmation of human TCR-CD3 interaction inhibitors; inhibition, % at 9.4 µM; TAMRA-labeled TCR probe fluorescence binding assay; shares compounds with TCR CD3 inh; 1,200 compounds, 48% hits
rCAG bind conf: r(CAG) RNA repeat binding, confirmation. 4,300 compounds, 70% hits. AID 652065. TO-PRO-1 dye displacement fluorescence. shares compounds with rCAG RNA binder. inhibition, % at 3 µM;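 active means inhibition above a per-plate cutoff, the mean inhibition of sample wells plus 3 SD, cut at about 35% in these data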;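 further: loss of TO-PRO-1 fluorescence as compound displaces dye from 1x1 AA loop RNA; 0% = DMSO only wells and 100% = 100 µM mitoxantrone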
DNA CAG counter: DNA CAG dye complex inhibition counter-screen | shares compounds with rCAG RNA binder | d(CAG) DNA oligo TO-PRO-1 dye displacement, fluorescence | inhibition, % at 3 µM | 4,300 compounds, 94% hits | AID 652068;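 active means inhibition above its plate's cutoff, the mean test-well inhibition plus 3 SD, cut at about 4.8% in these data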;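 further: 0% = DNA dye mix with DMSO and 100% = 100 µM mitoxantrone; hits displace the dye from DNA and so lower well fluorescence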
dCAG dye DR: disrupts DNA CAG TO-PRO-1 complex in dose response; 250 compounds, 20% hits; shares compounds with rCAG RNA binder; DNA CAG/GTC duplex TO-PRO-1 dye displacement fluorescence; IC50, µM; in the data active means IC50 below about 10 µM
* hit, by the source's call. A selection: hits, their analogues and other compounds. The true share with any hit is near 2.5%. Unless noted, no stated cut-off is given here; in the data, active means inhibition above about 19%; inactive means the rest.

What do the screens show for `O=C(CNC(=O)c1ccccc1Br)N/N=C\c1cc([N+](=O)[O-])cc(Br)c1O`?
SIAE primary: -1; rCAG RNA binder: 39*; ABHD4 inh: 11; HTRA1 inh: 11; TCR CD3 inh: 69*; BSA TAMRA ctr: -5; TCR-CD3 conf: 61*; rCAG bind conf: 31; DNA CAG counter: 7.9*

How did Cc1cc2cc(CNC(=O)Cc3ccc([N+](=O)[O-])cc3)ccc2n1C do in these assays?
SIAE primary: -1; rCAG RNA binder: 1; ABHD4 inh: 2; HTRA1 inh: 29; TCR CD3 inh: 5

Results for N#Cc1c(N(CCO)CCO)nc(N)c2c(N)nc3c(c12)CC(=O)N3CC1CCCO1 (stereo unspecified) ?
SIAE primary: 0; rCAG RNA binder: 35*; ABHD4 inh: 8; HTRA1 inh: 2; TCR CD3 inh: 25*; BSA TAMRA ctr: 7; TCR-CD3 conf: 7; rCAG bind conf: 10; DNA CAG counter: 5.7*

What do the screens show for `CCOc1ccc2nc(SCC#N)c(C#N)cc2c1`?
SIAE primary: -8; rCAG RNA binder: 23; ABHD4 inh: 1; HTRA1 inh: 4; TCR CD3 inh: 3

Results for COc1ccccc1NC(=O)NNC(=O)c1cc2ccccc2cc1O ?
SIAE primary: 13; rCAG RNA binder: 42*; ABHD4 inh: 8; HTRA1 inh: 33; TCR CD3 inh: 19*; BSA TAMRA ctr: -6; TCR-CD3 conf: 23*; rCAG bind conf: 34; DNA CAG counter: 11*

Results for CC(C)(C)c1ccc(C(=O)CC(Sc2ccc(Cl)cc2)C(=O)O)cc1 (stereo unspecified) ?
SIAE primary: 1; rCAG RNA binder: 41*; ABHD4 inh: 0; HTRA1 inh: -10; TCR CD3 inh: 5; rCAG bind conf: 52*; DNA CAG counter: 18*

How did CC(=O)N[C@H](Cc1c[nH]c2ccccc12)C(=O)O do in these assays?
SIAE primary: -6; rCAG RNA binder: 1; ABHD4 inh: 12; HTRA1 inh: 7; TCR CD3 inh: -4

What do the screens show for `CCc1nnc(NC(=O)CCC(=O)NCCc2ccccc2)s1`?
SIAE primary: -2; rCAG RNA binder: -5; ABHD4 inh: 3; HTRA1 inh: 8; TCR CD3 inh: -6

Results for CSc1nc(NCCOCCO)c2sc3nc(-c4ccco4)c4c(c3c2n1)CCC4 ?
SIAE primary: 7; rCAG RNA binder: 52*; ABHD4 inh: 8; HTRA1 inh: -36; TCR CD3 inh: 20*; BSA TAMRA ctr: -3; TCR-CD3 conf: 0; rCAG bind conf: 38*; DNA CAG counter: 18*; dCAG dye DR: inactive

Results for O=C(Nc1cc(Br)ccc1O)c1cc(-c2ccccc2)on1 ?
SIAE primary: -18; rCAG RNA binder: 4; ABHD4 inh: -2; HTRA1 inh: 1; TCR CD3 inh: 9

How did C=Cc1c(C)c2cc3[nH]c(cc4nc(cc5nc(cc1[nH]2)C(C)=C5CCC(=O)O)C(CCC(=O)O)=C4C)c(C)c3C=C do in these assays?
SIAE primary: 75*; rCAG RNA binder: 90*; ABHD4 inh: 70*; HTRA1 inh: 69*; TCR CD3 inh: 37*; BSA TAMRA ctr: -9; TCR-CD3 conf: 19*; rCAG bind conf: 87*; DNA CAG counter: 57*

How did c1coc(-c2ccc3nncn3c2)c1 do in these assays?
SIAE primary: 12; rCAG RNA binder: 47*; ABHD4 inh: 23; TCR CD3 inh: 35*; BSA TAMRA ctr: -3; TCR-CD3 conf: 30*; rCAG bind conf: 46*; DNA CAG counter: 18*; dCAG dye DR: inactive

Results for CCOC(=O)C1CCCN(C(=O)c2cc(-c3ccco3)nc3ccccc23)C1 (stereo unspecified) ?
SIAE primary: 9; rCAG RNA binder: 39*; ABHD4 inh: 11; HTRA1 inh: 26; TCR CD3 inh: 21*; BSA TAMRA ctr: -12; TCR-CD3 conf: 15; rCAG bind conf: 32; DNA CAG counter: 15*

Results for O=C(O)c1cc(O)c2c(c1)[C@@H]([C@H]1c3cc(C(=O)O)cc(O)c3C(=O)c3c(O[C@@H]4O[C@H](CO)[C@@H](O)[C@H](O)[C@H]4O)cccc31)c1cccc(OC3O[C@H](CO)[C@@H](O)[C@H](O)[C@H]3O)c1C2=O (stereo partly specified) ?
SIAE primary: 68*; rCAG RNA binder: 100*; ABHD4 inh: 27; HTRA1 inh: 26; TCR CD3 inh: 153*; BSA TAMRA ctr: -13; TCR-CD3 conf: 109*; rCAG bind conf: 86*; DNA CAG counter: 52*

How did O=C1c2ccc3c4c(ccc(c24)C(=O)N1c1ccc2ccccc2c1)CC3 do in these assays?
SIAE primary: -9; rCAG RNA binder: 5; ABHD4 inh: -5; HTRA1 inh: 2; TCR CD3 inh: 4

Results for O=C(Nc1nc(-c2ccco2)c(-c2ccco2)s1)c1cnccn1 ?
SIAE primary: 14; rCAG RNA binder: 44*; ABHD4 inh: 23; TCR CD3 inh: 38*; BSA TAMRA ctr: 0; TCR-CD3 conf: 15; rCAG bind conf: 22; DNA CAG counter: 13*

Results for COc1ccc(CN(C)CC(=O)Nc2ccc(Cl)cc2C(F)(F)F)c(OC)c1 ?
SIAE primary: -2; rCAG RNA binder: -6; ABHD4 inh: 5; HTRA1 inh: -23; TCR CD3 inh: -4

Results for COc1ccc([N+](=O)[O-])cc1NC(=S)NC(NC(=O)C(c1ccccc1)c1ccccc1)C(Cl)(Cl)Cl (stereo unspecified) ?
SIAE primary: -66; rCAG RNA binder: 47*; ABHD4 inh: -89; HTRA1 inh: -83; TCR CD3 inh: 74*; BSA TAMRA ctr: 33*; TCR-CD3 conf: 59*; rCAG bind conf: 39*; DNA CAG counter: 23*

How did N#Cc1c(SCC(=O)Nc2nncs2)sc2c(O)cc(=O)[nH]c12 do in these assays?
SIAE primary: -19; rCAG RNA binder: 62*; ABHD4 inh: 3; HTRA1 inh: -9; TCR CD3 inh: 27*; BSA TAMRA ctr: -13; TCR-CD3 conf: 9; rCAG bind conf: 44*; DNA CAG counter: 15*
